ChEMBL document CHEMBL5331102, “Novel S1R agonists counteracting NMDA excitotoxicity and oxidative stress: A step forward in the discovery of neuroprotective agents” (Eur J Med Chem, 2023)
Activity calls are given as the source filed them. No cut-off for these calls is given here.

Key:
[1] = tested on: SH-SY5Y; test: Neuroprotective activity in human SH-SY5Y cells assessed as prevention of NMDA induced cytotoxicity by measuring cell viability at 0.1 to 5 uM incubated for 24 hrs in presence of NMDA by MTT assay; type: functional, cell-based; conditions: dose 0.1-5 µM
Summary of the method: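 SH-SY5Y cells (~7000/well) co-incubated 24 h at 37 °C in 2% FBS medium with toxic stimulus (NMDA 250 μM or oligomycin 2.5 μM) plus compound at 0.1–5 μM. Viability by MTT, expressed as % of control.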

[2] = Toxicity in Zebrafish embryos assessed as variation in embryo morphology score at 10 uM incubated for 5 days by Teratogenic test; design: species or system Danio rerio; conditions: in vivo, 120 h, time 5 day
Summary of the method: (§1)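 Tg(GFAP:GFP) zebrafish embryos, 8 per group, exposed from 1 h post-fertilization to increasing compound concentrations at 28 °C for about 5 days without medium change; mortality, developmental defects and morphology score assessed at 5 dpf.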

[3] = Toxicity in Zebrafish embryos assessed as increase in embryo vitality structure damage at 10 to 50 uM incubated for 5 days by Teratogenic test; design: species or system Danio rerio; conditions: in vivo, 120 h, dose 10-50 µM, time 5 day
Summary of the method: (§2)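 Tg(GFAP:GFP) zebrafish embryos from 2 female × 1 male matings, 8 embryos per control or concentration, exposed from 1 h post-fertilization and kept at 28 °C for about 5 days without medium change. At 5 dpf (120 h) mortality and developmental abnormalities (tail shape, heart, pigmentation) were scored, with morphology given a severity score.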

[4] = target: Sigma non-opioid intracellular receptor 1 (Homo sapiens, UniProt Q99720); test: Displacement of [3H]-(+)-pentazocine from sigma 1 receptor (unknown origin) assessed as inhibition constant by scintillation counting analysis
Sigma non-opioid intracellular receptor 1, sequence (Q99720 whole entry): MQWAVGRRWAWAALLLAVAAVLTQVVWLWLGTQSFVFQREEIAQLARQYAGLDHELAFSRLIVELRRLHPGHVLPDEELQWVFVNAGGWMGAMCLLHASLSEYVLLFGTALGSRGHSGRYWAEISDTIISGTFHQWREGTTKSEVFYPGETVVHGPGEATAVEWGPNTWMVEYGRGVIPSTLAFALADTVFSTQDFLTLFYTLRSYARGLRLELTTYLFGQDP
Summary of the method: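 Radioligand displacement at S1R with [3H](+)pentazocine (15 nM) and at S2R with [3H]DTG (25 nM); S2R assay includes 1 μM cold (+)pentazocine to mask S1R sites. Bound radioactivity counted by scintillation. IC50 and Hill slope from non-linear Hill fit of competition curves; Ki by Cheng–Prusoff using radioligand concentration and KD from Scatchard plot.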

[5] = Toxicity in Zebrafish embryos assessed as death at 50 uM incubated for 5 days by Teratogenic test; design: species or system Danio rerio, Embryo; conditions: in vivo, 120 h, time 5 day; summary of the method: as §2
[6] = tested on: SH-SY5Y; test: Cytotoxicity against human SH-SY5Y cells assessed as cell viability at 100 uM incubated for 72 hrs by MTT assay
[7] = Toxicity in Zebrafish embryos assessed as morphological abnormality by observing short and up-curved tail at 10 uM incubated for 5 days by Teratogenic test; design: species or system Danio rerio; conditions: in vivo, 120 h, time 5 day; summary of the method: as §1
[8] = tested on: PANC-1; test: Cytotoxicity against human PANC-1 cells assessed as reduction in cell survival rate at 100 uM incubated for 48 to 72 hrs by MTT assay; type: toxicity, cell-based; conditions: panc-1, 100 µM, time 48-72 hrs
Summary of the method: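 Cancer lines grown in Ham's F-12K or DMEM with 10% FBS, used in exponential growth; seeded 2500 cells/well, exposed to 0.1–100 μM for 24, 48 and 72 h continuous. Viability by CellTiter 96 AQueous One (tetrazolium) absorbance at 490 nm; three independent experiments in quadruplicate, % survival vs untreated.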

[9] = tested on: PC-12; test: Neuroprotective activity in rat PC12 cells assessed as induction of NGF-mediated neurite outgrowth at 0.5 uM by neurite outgrowth assay (Rvb=26 +/- 4%); type: functional
Summary of the method: (§3)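 PC12 cells stimulated with NGF (2.5 nM) and treated with compound up to 5 μM, alone or after pre-treatment with S1R antagonist NE-100 (3 μM); read-out is percentage of cells bearing neurite sprouts; mean ± SEM of three independent experiments.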

[10] = Selectivity index, ratio of Ki for displacement of [3H]DTG from sigma 2 receptor (unknown origin) to Ki for displacement of [3H]-(+)-pentazocine from sigma 1 receptor (unknown origin)
[11] = Toxicity in Zebrafish embryos assessed as morphological abnormality by observing oedema at 10 uM incubated for 5 days by Teratogenic test; design: species or system Danio rerio, Embryo; conditions: in vivo, 120 h, time 5 day; summary of the method: as §1
[12] = tested on: PC-12; test: Neuroprotective activity in rat PC12 cells assessed as induction of NGF-mediated neurite outgrowth at 0.1 to 5 uM in presence of NE-100 by neurite outgrowth assay; type: functional, cell-based; conditions: dose 0.1-5 µM; summary of the method: as §3
[13] = tested on: PC-12; test: Cytotoxicity against rat PC12 cells assessed as reduction in cell viability at <1 uM incubated for 24 hrs by MTT assay; type: toxicity, cell-based; conditions: pc-12, 24 h
[14] = Toxicity in Zebrafish embryos assessed as morphological abnormality by observing inflated swim bladder at 10 uM incubated for 5 days by Teratogenic test; type: tissue-based, Danio rerio, Embryo; conditions: in vivo, 120 h, time 5 day; summary of the method: as §1
[15] = tested on: SH-SY5Y; test: Cytotoxicity against human SH-SY5Y cells assessed as cell death at 0.1 to 50 uM incubated for 72 hrs by MTT assay; type: toxicity, cell-based; conditions: dose 0.1-50 µM
Summary of the method: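 SH-SY5Y cells kept in DMEM/10% FBS, 2 mM glutamine, 37 °C, 5% CO2; ~7000 cells/well, after 1 day given compound (six concentrations, 0.1–100 μM; DMSO stocks 10 mM) in 2% FBS medium for 72 h. MTT (0.5% w/v, 2 h), formazan dissolved in DMSO, absorbance read; triplicates, % of untreated control.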

[16] = Toxicity in Zebrafish embryos assessed as morphological abnormality by observing poor pigmentation at 10 uM incubated for 5 days by Teratogenic test; design: species or system Danio rerio, Embryo; conditions: in vivo, 120 h, time 5 day; summary of the method: as §1
[17] = tested on: PC-12; test: Cytotoxicity against rat PC12 cells assessed as reduction in cell viability at <5 uM incubated for 24 hrs by MTT assay; type: toxicity, cell-based; conditions: pc-12, 24 h

Row | SMILES | Activity [1] | Activity [2] | Activity [3] | Ki [4] [nM] | Activity [5] | Activity [6] [%] | Activity [7] | Activity [8] [%] | Activity [9] [%] | Ratio Ki [10] | Activity [11] | Activity [12] | Activity [13] | Activity [14] | Activity [15] | Activity [16] | Activity [17]
1 | c1ccc(CC2CCN(CCOc3ccccc3)CC2)cc1 | Active | Toxic | Toxic | 0.93 | Toxic | 76 | 75% | 20 | 37 | 77 | Toxic | inactive | Non-Toxic | Toxic | Non-Toxic | Toxic | –
2 | c1ccc(CC2CCN(CCCOc3ccccc3)CC2)cc1 | Active | Non-Toxic | Toxic | 1.1 | Toxic | 82 | Toxic | 20 | – | 80 | – | inactive | – | – | Non-Toxic | – | Non-Toxic
